The text below walks through data of ChEMBL document CHEMBL3259602, “Thiaflavan scavenges radicals and inhibits DNA oxidation: a story from the ferrocene modification” (Eur J Med Chem, 2014).

Molecules are shown by their SMILES. Calls of active or inactive are those of the source. No cut-off for these calls is given here.

Test [1] can be described thus: Antioxidant activity assessed as inhibition of AAPH-induced oxidation of DNA at 100 uM by spectrophotometric analysis. In kind it is functional. In outline: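 Oxidation of 2.0 mg/mL DNA by 40 mM AAPH in phosphate/EDTA buffer at 37 °C, with compound at 100 μM (DMSO vehicle; DMSO-only control). TBARS was monitored at 535 nm (ε 1.56 × 10^5 M⁻¹ cm⁻¹), and its formation rate d[TBARS]/dt was expressed in nM min⁻¹.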

A short description of test [2]: Antioxidant activity assessed as inhibition of AAPH-induced oxidation of DNA measured as TBARS formation by spectrophotometric analysis. In kind it is functional. The procedure, abridged:
(§1)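 DNA sodium salt (2.0 mg/mL) with 40 mM AAPH in phosphate buffer (8.1 mM Na2HPO4, 1.9 mM NaH2PO4, 10.0 mM EDTA), with various compound concentrations in DMSO; DMSO-only blank. Samples were heated at 37 °C. TBARS was read at 535 nm. The inhibition period was taken at the crossing of tangents, then plotted against concentration.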

Test [3] in a line: Antioxidant activity assessed as inhibition of AAPH-induced oxidation of DNA at 100 uM by spectrophotometric analysis.
The nature of test [4]: Antioxidant activity assessed as ABTS radical scavenging activity after 16 hrs by spectrophotometric analysis. It counts as functional. In outline: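 Radical cation pre-formed over 16 h, then diluted in ethanol to about 0.70 absorbance at 734 nm. Compound in DMSO (0.1 mL) was added to 1.9 mL of radical solution at 7.5 μM final. Absorbance decay was recorded at 25 °C. The rate constant k was derived from the initial rate (t = 0).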

A short description of test [5]: Antioxidant activity assessed as galvinoxyl radical scavenging activity by spectrophotometric analysis. It counts as functional. The procedure, abridged: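 Galvinoxyl in ethanol, absorbance about 1.00 at 428 nm. Compound in DMSO (0.1 mL) was added to 1.9 mL of radical solution at 7.5 or 75.0 μM final, depending on compound. Absorbance decay was recorded at 25 °C. The rate constant k was derived from the initial rate at t = 0.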

In test [6] the test system is Radical scavenging activity. As to the kind of experiment: Antioxidant activity assessed as DPPH radical scavenging activity by spectrophotometric analysis. It counts as functional. The procedure, abridged: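 DPPH in ethanol (about 1.00 absorbance at 517 nm). Compound in DMSO (0.1 mL) was added to 1.9 mL of radical solution at 37.5 or 75.0 μM final, depending on compound. Absorbance decay was followed at 25 °C. The rate constant k was calculated from the initial reaction rate at t = 0.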
(In general: DPPH is a stable violet radical that fades when it is reduced.)

A short description of test [7]: Antioxidant activity assessed as inhibition of AAPH-induced oxidation of DNA by spectrophotometric analysis. In kind it is functional. The procedure, abridged: as §1
Test [8] can be described thus: Antioxidant activity assessed as inhibition of AAPH-induced oxidation of DNA at 200 uM by spectrophotometric analysis. In kind it is functional.

Turning to `Oc1ccc(C2CSc3ccc(O)cc3O2)cc1` (stereo unspecified), the outcome in test [1] and in test [3] was Active. Moreover, the Activity in test [2] amounted to 4.1 nM/min. Further, the K in test [4] amounted to 10.8 ×10³ /M/s; in test [5], 0.034 ×10³ /M/s; in test [6], 0.069 ×10³ /M/s.

Turning to `Oc1ccc2c(c1)SCC(c1ccc(O)c(O)c1)O2` (stereo unspecified), in test [7], the result was Active. Moreover, the K in test [4] was found to be 11.7 ×10³ /M/s; in test [5] it was 0.52 ×10³ /M/s; in test [6] it was 1.18 ×10³ /M/s.

For the molecule `Oc1ccc2c(c1)OC(c1ccc(O)c(O)c1)CS2` (stereo unspecified), the outcome in test [7] was Active. The results for the K in test [4], in test [5] and in test [6] were 16.7 ×10³ /M/s, 0.57 ×10³ /M/s and 1.61 ×10³ /M/s, respectively.

As to `COc1ccc2c(c1)OC(c1ccc(O)cc1)CS2` (stereo unspecified), the outcome in test [7] was Active. The K in test [4] was found to be 0.168 ×10³ /M/s.

In the case of `COc1ccc2c(c1)SCC(c1ccc(O)cc1)O2` (stereo unspecified), the Activity in test [2] stood at 4.2 nM/min. The K in test [4] came to 0.202 ×10³ /M/s. For the same molecule, the result in test [8] was Active.

In the case of `COc1ccc2c(c1)SC=C(c1ccc(O)cc1)O2`, in test [2], the Activity is 5.8 nM/min. Also, the K in test [4] was found to be 8.14 ×10³ /M/s; in test [6], 0.031 ×10³ /M/s. Further, the outcome in test [8] was Active.

As for `Cc1c(C)c2c(c(C)c1O)CCC(C)(C(=O)O)O2` (stereo unspecified), the figures for the K in test [4], in test [5] and in test [6] were 29.2 ×10³ /M/s, 1.7 ×10³ /M/s and 0.353 ×10³ /M/s, respectively.

Take `Oc1ccccc1O`: the K in test [4] was determined as 2.58 ×10³ /M/s; in test [5], 1.78 ×10³ /M/s; in test [6], 1.3 ×10³ /M/s.

`Oc1ccc(C2CSc3cc(O)ccc3O2)cc1` (stereo unspecified): the result in test [7] was Active. In addition, the results for the K in test [4], in test [5] and in test [6] were 8.92 ×10³ /M/s, 0.025 ×10³ /M/s and 0.043 ×10³ /M/s, respectively.

`COc1ccc2c(c1)SCC(c1ccc(O)c(O)c1)O2` (stereo unspecified): the result in test [7] was Active. Moreover, the figures for the K in test [4], in test [5] and in test [6] were 390 ×10³ /M/s, 2.54 ×10³ /M/s and 2.2 ×10³ /M/s, respectively.

`Oc1ccc2c(c1)SC=C(c1ccccc1)O2`: in test [2], the Activity is 5.2 nM/min. Besides, the K was 4.89 ×10³ /M/s in test [4] and 0.0071 ×10³ /M/s in test [6]. Further, the result in test [8] was Active.
